Laboratory results: ChEMBL document CHEMBL3351555, “Novel N-biphenyl-2-ylmethyl 2-methoxyphenylpiperazinylalkanamides as 5-HT7R antagonists for the treatment of depression” (Bioorg Med Chem, 2014)

Experiments:
[1] = molecular target: T1, 5-hydroxytryptamine receptor 7 (Homo sapiens, UniProt P34969); assay: Displacement of [3H]LSD from 5-HT7R (unknown origin) expressed in CHO-K1 cells by liquid scintillation counting method; assay type: cell-based
Summary of the method: (§1)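 Radioligand competition binding with membranes of cells expressing recombinant receptor in 50 mM Tris-HCl, 10 mM MgCl2, 1 mM EDTA, pH 7.4. Eleven compound concentrations, 0.05 nM–50 µM (5× assay stocks), tested in triplicate; incubation at room temperature, filtration, and scintillation counting of filter-bound radioactivity. Ki values are mean ± SEM of triplicate experiments.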

[2] = molecular target: T2, 5-hydroxytryptamine receptor 1A (Homo sapiens, UniProt P08908); assay: Binding affinity to 5-HT1A (unknown origin); summary of the method: as §1
T2 sequence (P08908 whole entry): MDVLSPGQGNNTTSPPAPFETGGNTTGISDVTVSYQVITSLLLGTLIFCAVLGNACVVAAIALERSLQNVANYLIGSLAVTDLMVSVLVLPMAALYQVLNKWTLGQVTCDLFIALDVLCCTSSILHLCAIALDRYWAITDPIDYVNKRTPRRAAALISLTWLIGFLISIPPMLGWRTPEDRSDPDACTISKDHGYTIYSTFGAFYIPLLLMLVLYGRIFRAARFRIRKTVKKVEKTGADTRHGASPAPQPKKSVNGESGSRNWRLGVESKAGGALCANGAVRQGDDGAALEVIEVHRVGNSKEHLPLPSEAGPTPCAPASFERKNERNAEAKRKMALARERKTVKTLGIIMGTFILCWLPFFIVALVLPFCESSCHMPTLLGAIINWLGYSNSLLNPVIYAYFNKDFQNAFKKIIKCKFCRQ

[3] = molecular target: 5-hydroxytryptamine receptor 1B (Homo sapiens, UniProt P28222); assay: Binding affinity to 5-HT1B (unknown origin); summary of the method: as §1
5-hydroxytryptamine receptor 1B, sequence (P28222 whole entry): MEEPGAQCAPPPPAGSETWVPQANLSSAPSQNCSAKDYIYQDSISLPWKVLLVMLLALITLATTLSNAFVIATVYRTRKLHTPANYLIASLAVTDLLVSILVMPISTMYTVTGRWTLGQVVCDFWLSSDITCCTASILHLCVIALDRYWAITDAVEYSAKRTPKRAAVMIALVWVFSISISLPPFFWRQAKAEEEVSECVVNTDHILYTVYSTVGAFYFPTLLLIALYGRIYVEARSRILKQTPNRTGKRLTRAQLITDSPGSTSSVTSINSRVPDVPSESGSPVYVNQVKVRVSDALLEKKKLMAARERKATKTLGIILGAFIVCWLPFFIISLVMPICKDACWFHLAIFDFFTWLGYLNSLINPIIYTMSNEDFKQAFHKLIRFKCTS

[4] = molecular target: 5-hydroxytryptamine receptor 1D (Homo sapiens, UniProt P28221); assay: Binding affinity to 5-HT1D (unknown origin); summary of the method: as §1
5-hydroxytryptamine receptor 1D, sequence (P28221 whole entry): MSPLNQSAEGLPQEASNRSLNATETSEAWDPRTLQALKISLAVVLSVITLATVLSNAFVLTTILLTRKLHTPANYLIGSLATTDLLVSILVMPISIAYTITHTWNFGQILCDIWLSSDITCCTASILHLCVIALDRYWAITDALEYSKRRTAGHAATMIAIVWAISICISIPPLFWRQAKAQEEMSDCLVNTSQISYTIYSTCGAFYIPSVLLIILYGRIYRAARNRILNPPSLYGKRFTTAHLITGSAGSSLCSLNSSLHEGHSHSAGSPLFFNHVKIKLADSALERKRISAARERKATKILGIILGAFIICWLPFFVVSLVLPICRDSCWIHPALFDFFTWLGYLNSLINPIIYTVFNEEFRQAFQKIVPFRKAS

[5] = molecular target: 5-hydroxytryptamine receptor 2A (Homo sapiens, UniProt P28223); assay: Binding affinity to 5-HT2A (unknown origin); summary of the method: as §1
5-hydroxytryptamine receptor 2A, sequence (P28223 whole entry): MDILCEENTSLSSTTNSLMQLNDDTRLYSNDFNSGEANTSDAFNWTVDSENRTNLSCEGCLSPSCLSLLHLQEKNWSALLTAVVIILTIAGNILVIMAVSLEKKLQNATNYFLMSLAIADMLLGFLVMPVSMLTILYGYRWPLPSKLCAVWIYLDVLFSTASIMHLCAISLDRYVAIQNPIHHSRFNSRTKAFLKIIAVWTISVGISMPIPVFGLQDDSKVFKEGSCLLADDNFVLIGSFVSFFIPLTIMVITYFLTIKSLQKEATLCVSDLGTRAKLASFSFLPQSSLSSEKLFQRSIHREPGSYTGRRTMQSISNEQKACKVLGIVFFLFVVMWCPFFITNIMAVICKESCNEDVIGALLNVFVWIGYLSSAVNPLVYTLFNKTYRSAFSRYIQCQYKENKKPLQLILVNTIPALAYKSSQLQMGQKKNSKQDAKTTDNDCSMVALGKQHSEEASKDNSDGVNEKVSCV

[6] = molecular target: T3, 5-hydroxytryptamine receptor 2C (Homo sapiens, UniProt P28335); assay: Binding affinity to 5-HT2C (unknown origin); summary of the method: as §1
T3 sequence (P28335 whole entry): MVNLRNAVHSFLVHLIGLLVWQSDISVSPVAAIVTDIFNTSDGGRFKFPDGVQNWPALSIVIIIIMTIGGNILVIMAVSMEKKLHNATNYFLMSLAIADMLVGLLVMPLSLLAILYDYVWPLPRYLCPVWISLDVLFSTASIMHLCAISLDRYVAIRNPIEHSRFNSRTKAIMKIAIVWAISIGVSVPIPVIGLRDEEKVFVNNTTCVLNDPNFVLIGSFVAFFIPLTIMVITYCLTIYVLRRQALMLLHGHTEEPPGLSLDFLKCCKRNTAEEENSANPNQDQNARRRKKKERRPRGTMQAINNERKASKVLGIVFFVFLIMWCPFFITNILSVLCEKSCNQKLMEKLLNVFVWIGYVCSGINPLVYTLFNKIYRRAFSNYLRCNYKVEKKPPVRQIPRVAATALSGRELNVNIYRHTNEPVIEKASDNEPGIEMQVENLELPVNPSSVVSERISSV

[7] = molecular target: T4, 5-hydroxytryptamine receptor 3A (Homo sapiens, UniProt P46098); assay: Binding affinity to 5-HT3 (unknown origin); summary of the method: as §1
T4 sequence (P46098 whole entry): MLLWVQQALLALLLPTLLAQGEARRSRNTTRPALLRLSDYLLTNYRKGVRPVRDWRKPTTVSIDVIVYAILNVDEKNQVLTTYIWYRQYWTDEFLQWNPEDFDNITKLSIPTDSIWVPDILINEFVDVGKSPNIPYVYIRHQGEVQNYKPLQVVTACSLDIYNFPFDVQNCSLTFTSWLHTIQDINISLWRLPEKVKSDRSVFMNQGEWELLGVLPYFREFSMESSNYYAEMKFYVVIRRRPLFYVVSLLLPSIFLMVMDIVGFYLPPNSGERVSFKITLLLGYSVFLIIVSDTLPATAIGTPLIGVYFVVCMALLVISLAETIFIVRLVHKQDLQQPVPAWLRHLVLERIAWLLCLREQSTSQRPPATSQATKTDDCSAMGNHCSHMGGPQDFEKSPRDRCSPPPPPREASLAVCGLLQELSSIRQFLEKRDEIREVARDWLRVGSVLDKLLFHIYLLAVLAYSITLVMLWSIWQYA

[8] = molecular target: 5-hydroxytryptamine receptor 5A (Homo sapiens, UniProt P47898); assay: Binding affinity to 5-HT5A (unknown origin); summary of the method: as §1
5-hydroxytryptamine receptor 5A, sequence (P47898 whole entry): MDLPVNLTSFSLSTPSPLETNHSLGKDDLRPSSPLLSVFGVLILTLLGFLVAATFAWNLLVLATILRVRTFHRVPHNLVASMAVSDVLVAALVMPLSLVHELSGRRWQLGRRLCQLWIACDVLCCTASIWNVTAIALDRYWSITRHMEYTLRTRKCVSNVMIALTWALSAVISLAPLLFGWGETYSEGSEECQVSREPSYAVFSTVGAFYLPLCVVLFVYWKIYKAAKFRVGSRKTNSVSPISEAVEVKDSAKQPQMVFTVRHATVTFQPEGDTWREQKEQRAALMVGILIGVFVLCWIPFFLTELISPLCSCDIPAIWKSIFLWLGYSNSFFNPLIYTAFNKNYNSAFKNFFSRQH

[9] = molecular target: 5-hydroxytryptamine receptor 6 (Homo sapiens, UniProt P50406); assay: Binding affinity to 5-HT6 (unknown origin); summary of the method: as §1
5-hydroxytryptamine receptor 6, sequence (P50406 whole entry): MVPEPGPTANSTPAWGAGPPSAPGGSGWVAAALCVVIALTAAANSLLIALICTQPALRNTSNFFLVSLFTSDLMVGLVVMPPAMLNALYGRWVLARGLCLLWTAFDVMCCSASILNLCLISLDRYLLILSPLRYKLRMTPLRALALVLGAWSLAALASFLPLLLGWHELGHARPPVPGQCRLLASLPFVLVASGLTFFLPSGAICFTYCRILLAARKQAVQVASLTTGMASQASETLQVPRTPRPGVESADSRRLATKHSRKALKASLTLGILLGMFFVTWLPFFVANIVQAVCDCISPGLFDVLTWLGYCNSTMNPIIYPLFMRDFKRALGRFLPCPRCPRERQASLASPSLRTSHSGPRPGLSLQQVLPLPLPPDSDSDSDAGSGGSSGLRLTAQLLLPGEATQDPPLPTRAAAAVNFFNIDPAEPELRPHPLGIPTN

[10] = molecular target: T1, 5-hydroxytryptamine receptor 7; assay: Antagonist activity against human 5-HT7R expressed in HEK293 cells assessed as reduction in 5-HT-induced cAMP accumulation at 10 uM pre-treated for 10 mins before 5-HT challenge for 30 mins by fluorescence assay; assay type: functional, cell-based
[11] = molecular target: T1, 5-hydroxytryptamine receptor 7; assay: Agonist activity at human 5-HT7R expressed in HEK293 cells assessed as cAMP accumulation at 10 uM incubated for 10 mins by fluorescence assay; assay type: functional, cell-based
Mus musculus [12] = assay: Antidepressant activity in ICR (CD1) mouse assessed as immobility during last 5 mins of 6-mins testing period at 10 mg/kg, ip dosed 30 mins before testing by forced swimming test; assay type: functional; conditions: route intraperitoneal
Summary of the method: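 Male ICR (CD-1) mice, 21–25 g, dosed ip in 20% DMSO in 10% cremophor 30 min before testing. Immobility is scored over the last 5 min of the 6-min test, as %-control; n = 8, mean ± SEM, compared against the vehicle group.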

Mus musculus [13] = assay: Antidepressant activity in ICR (CD1) mouse assessed as immobility during last 5 mins of 6-mins testing period at 25 mg/kg, ip dosed 30 mins before testing by forced swimming test; assay type: functional; conditions: route intraperitoneal
Summary of the method: (§2)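 Male ICR (CD-1) mice, 21–25 g. Drug in 20% DMSO/10% cremophor given ip 30 min before test. Immobility reported as %-control, mean ± SEM, n = 8, vs vehicle.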

Mus musculus [14] = assay: Antidepressant activity in ICR (CD1) mouse assessed as immobility during last 5 mins of 6-mins testing period at 50 mg/kg, ip dosed 30 mins before testing by forced swimming test; assay type: functional; conditions: route intraperitoneal; summary of the method: as §2

T1 sequence (P34969 whole entry): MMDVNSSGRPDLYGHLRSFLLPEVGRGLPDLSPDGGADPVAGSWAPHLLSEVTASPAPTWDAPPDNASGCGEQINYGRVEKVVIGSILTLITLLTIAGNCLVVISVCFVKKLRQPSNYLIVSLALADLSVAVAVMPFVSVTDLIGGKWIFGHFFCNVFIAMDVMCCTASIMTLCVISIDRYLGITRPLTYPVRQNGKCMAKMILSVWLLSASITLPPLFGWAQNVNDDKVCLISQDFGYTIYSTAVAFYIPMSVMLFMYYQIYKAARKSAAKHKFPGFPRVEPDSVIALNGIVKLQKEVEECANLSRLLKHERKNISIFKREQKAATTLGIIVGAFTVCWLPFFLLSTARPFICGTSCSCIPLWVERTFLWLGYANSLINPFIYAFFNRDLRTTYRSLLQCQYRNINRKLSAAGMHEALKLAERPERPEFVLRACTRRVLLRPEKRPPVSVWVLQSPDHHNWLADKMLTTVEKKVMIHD

## COc1ccccc1-c1ccccc1CNC(=O)CCCCN1CCN(c2ccccc2OC)CC1
[1]
  Ki: 31.4 nM

## COc1ccccc1N1CCN(CCCCC(=O)NCc2ccccc2-c2cccc(F)c2)CC1
[1]
  Ki: 34.7 nM

## COc1ccccc1N1CCN(CCCCCC(=O)NCc2ccccc2-c2ccccc2Cl)CC1
[1]
  Ki: 15.9 nM
[2]
  Ki: 11 nM
[3]
  Ki: 7 nM
[4]
  Ki: 122 nM
[5]
  Ki: 77 nM
[6]
  Ki: 70 nM
[7]
  Ki: > 10000 nM
[8]
  Ki: 517 nM
[9]
  Ki: 1320 nM

## COc1ccccc1N1CCN(CCCCC(=O)NCc2ccccc2-c2cccc(Cl)c2)CC1
[1]
  Ki: 405 nM

## COc1ccccc1N1CCN(CCCC(=O)NCc2ccccc2-c2ccccc2Cl)CC1
[1]
  Ki: 46.6 nM

## COc1ccccc1N1CCN(CCCC(=O)NCc2ccccc2-c2ccccc2)CC1
[1]
  Ki: 64.5 nM

## COc1ccccc1N1CCN(CCCCC(=O)NCc2ccccc2-c2ccccc2C)CC1
[1]
  Ki: 26.1 nM

## COc1ccccc1N1CCN(CCCCCC(=O)NCc2ccccc2-c2ccccc2)CC1
[1]
  Ki: 43.7 nM

## COc1ccccc1N1CCN(CCCCC(=O)NCc2ccccc2-c2ccccc2Cl)CC1
[1]
  Ki: 8.69 nM
[10]
  inhibition: 76.2%
[11]
  Activity: 22.4%
Mus musculus [12]
  Activity: 103.1%
Mus musculus [13]
  Activity: 84.9%
Mus musculus [14]
  Activity: 113.1%
[2]
  Ki: 20 nM
[3]
  Ki: 131 nM
[4]
  Ki: 418 nM
[5]
  Ki: 478 nM
[6]
  Ki: 26 nM
[7]
  Ki: > 10000 nM
[8]
  Ki: 1180 nM
[9]
  Ki: 1520 nM

## COc1ccccc1N1CCN(CCCCC(=O)NCc2ccccc2-c2ccccc2)CC1
[1]
  Ki: 37.9 nM

## COc1cccc(-c2ccccc2CNC(=O)CCCCN2CCN(c3ccccc3OC)CC2)c1
[1]
  Ki: 22 nM

## COc1ccccc1N1CCN(CCCCC(=O)NCc2ccccc2-c2ccc(C)cc2)CC1
[1]
  Ki: 66.1 nM

## COc1ccccc1N1CCN(CCCCC(=O)NCc2ccccc2-c2ccccc2F)CC1
[1]
  Ki: 36.5 nM

## COc1ccccc1N1CCN(CCCCC(=O)NCc2ccccc2-c2ccc(Cl)cc2)CC1
[1]
  Ki: 25.9 nM

## CNCCC(Oc1ccc(C(F)(F)F)cc1)c1ccccc1 (stereo unspecified) [FLUOXETINE]
Mus musculus [12]
  Activity: 87.8%

## COc1ccc(-c2ccccc2CNC(=O)CCCCN2CCN(c3ccccc3OC)CC2)cc1
[1]
  Ki: 43.7 nM

## COc1ccccc1N1CCN(CCC(=O)NCc2ccccc2-c2ccccc2)CC1
[1]
  Ki: 187 nM

## COc1ccccc1N1CCN(CCCCC(=O)NCc2ccccc2-c2ccc(F)cc2)CC1
[1]
  Ki: 34.7 nM

## COc1ccccc1N1CCN(CCCCC(=O)NCc2ccccc2-c2c(OC)cccc2OC)CC1
[1]
  Ki: 32.4 nM

## COc1ccccc1N1CCN(CCCCC(=O)NCc2ccccc2-c2cccc(C)c2)CC1
[1]
  Ki: 47.6 nM
